The source of these data is ChEMBL document CHEMBL1681691, “Synthesis and biological activity of amino acid conjugates of abscisic acid” (Bioorg Med Chem, 2011).

SMILES strings stand for the structures. Calls of active or inactive are those of the source. No cut-off for these calls is given here.

The subject of data set [1] is Oryza sativa. As to the kind of experiment: Metabolic stability in Oryza sativa seedling assessed as ABA-d6 release per mg of protein after 4 days by LC-MS. It counts as ADME, organism-based. The note with it: in vivo, 96 h.
The target of data set [2] is T1, IAA-amino acid hydrolase ILR1-like 4 (Arabidopsis thaliana) (UniProt O04373).
T1 sequence (whole entry): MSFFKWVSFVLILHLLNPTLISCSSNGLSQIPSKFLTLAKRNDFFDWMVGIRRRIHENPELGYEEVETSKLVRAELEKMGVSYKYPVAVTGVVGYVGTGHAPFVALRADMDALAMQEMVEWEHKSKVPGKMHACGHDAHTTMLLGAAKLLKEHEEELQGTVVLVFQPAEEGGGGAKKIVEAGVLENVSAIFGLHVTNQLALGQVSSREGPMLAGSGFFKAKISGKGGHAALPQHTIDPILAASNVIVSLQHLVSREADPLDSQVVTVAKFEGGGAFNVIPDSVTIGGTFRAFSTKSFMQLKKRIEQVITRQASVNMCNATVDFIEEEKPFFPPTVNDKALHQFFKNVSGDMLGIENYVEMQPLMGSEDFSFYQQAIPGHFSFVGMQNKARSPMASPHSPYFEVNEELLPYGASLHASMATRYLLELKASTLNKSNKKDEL
In words: Activity at GST-tagged IAR3 of Arabidopsis thaliana assessed as ABA release per mg of protein after 7 hrs by HPLC. In outline: (§1)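 Recombinant Arabidopsis GST-IAR3 expressed in E. coli BL21(DE3) (IPTG 50 µM, overnight at 18 °C) and purified on glutathione-agarose. Substrate at 1 mM was preincubated 5 min at 30 °C in 50 mM Tris-HCl pH 8.0 with 1 mM DTT and 1 mM MnCl2. Reaction started with 15 ng/µl enzyme at 30 °C, sampled up to 5 h (some substrates 7 or 24 h), quenched in MeOH/1% AcOH, cleaned on cartridge, HPLC at 254 nm.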

Data set [3] concerns Oryza sativa. In words: Inhibition of seedling elongation in Oryza sativa at 100 uM after 7 days.
Data set [4] relates to Oryza sativa. As to the kind of experiment: Inhibition of seedling elongation in Oryza sativa after 7 days.
Data set [5] relates to Spinacia oleracea. As to the kind of experiment: Inhibition of seed germination in Spinacia oleracea at 100 uM after 24 hrs.
Data set [6] in a line: Chemical stability of the compound at 25 degC after 7 days. The format is physicochemical. The note with it: 168 h. An outline of the steps:
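Compound at 100 µM in 2 ml aqueous solution, prepared as for the rice growth assay, held in a capped glass tube at 25 °C under continuous light for 7 days, then analysed by reverse-phase HPLC.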

Data set [7] deals with T1, IAA-amino acid hydrolase ILR1-like 4 (Arabidopsis thaliana). As to the kind of experiment: Activity at GST-tagged IAR3 of Arabidopsis thaliana assessed as ABA release per mg of protein after 5 hrs by HPLC. In outline: as §1
The subject of data set [8] is Arabidopsis thaliana. As to the kind of experiment: Inhibition of seed germination in Arabidopsis thaliana at 10 uM after 24 hrs. The format is functional. An outline of the steps: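 Arabidopsis Col-0 seeds, 25 per test, sterilized in 70% EtOH for 30 min then EtOH for 1 min. Seeds were soaked in 250 µl test solution and chilled 3 days at 5 °C in the dark, then germinated on filter paper under continuous light for 24 h at 22 °C. Scored as % with emerged radicle; run twice. Single-concentration test at 10 µM.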

Data set [9] has as its target T1, IAA-amino acid hydrolase ILR1-like 4 (Arabidopsis thaliana). In words: Activity at GST-tagged IAR3 of Arabidopsis thaliana assessed as IAA release per mg of protein after 5 hrs by HPLC. In outline: as §1
Data set [10] concerns Spinacia oleracea. In words: Inhibition of seed germination in Spinacia oleracea at 100 uM after 24 hrs. It counts as functional. An outline of the steps: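 Spinach cv. Jiromaru seeds sterilized with EtOH for 5 min and rinsed in running tap water for 2 h. Placed on filter paper wetted with 2 ml test solution in a Petri dish, held 2 days at 5 °C, then germinated 24 h at 22 °C under continuous light. Single-concentration test at 100 µM.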

Data set [11] relates to Lactuca sativa. In words: Inhibition of seed germination in Lactuca sativa at 100 uM after 24 hrs. The format is functional.
The subject of data set [12] is Arabidopsis thaliana. In words: Inhibition of seed germination in Arabidopsis thaliana after 24 hrs. It counts as functional, organism-based.
In data set [13] the test system is Lactuca sativa. In words: Inhibition of seed germination in Lactuca sativa after 24 hrs. It counts as functional, organism-based.

Consider `[2H]C([2H])([2H])C1(C([2H])([2H])[2H])CC(=O)C=C(C)[C@]1(O)/C=C/C(C)=C\C(=O)N[C@@H](C)C(=O)O`, for which the Stability entry in the data set on Oryza sativa [1] was “Unstable”.

Usually inhibition stands for the relative decrease from the control value, in per cent. As a reminder, the IC50 is the concentration that inhibits the measured activity by half. The low end stands for greater potency in that assay, the high end for weaker potency in that assay. For the compound `CSCC[C@H](NC(=O)/C=C(C)\C=C\[C@@]1(O)C(C)=CC(=O)CC1(C)C)C(=O)O`, in [2], the Activity stood at 22 nmol/h/mg. Also, the inhibition at 100 µM with Oryza sativa [3] is more than 80%. In the data set with Oryza sativa [4], this compound yielded an IC50 of 16 µM.

Consider `CC1=CC(=O)CC(C)(C)[C@@]1(O)/C=C/C(C)=C\C(=O)N[C@@H](CCC(=O)O)C(=O)O`, for which the inhibition entry with Spinacia oleracea [5] was “Active”.

With `CC1=CC(=O)CC(C)(C)[C@@]1(O)/C=C/C(C)=C\C(=O)N[C@@H](CO)C(=O)O`, the inhibition at 100 µM with Oryza sativa [3] was more than 80%. Further, half-maximal inhibition in the data set with Oryza sativa [4] (IC50) required 13 µM.

In the case of `[2H]C([2H])([2H])C1(C([2H])([2H])[2H])CC(=O)C=C(C)[C@]1(O)/C=C/C(C)=C\C(=O)N[C@H](C)C(=O)O`, the Stability entry in the data set on Oryza sativa [1] was “Stable”.

With `CC1=CC(=O)CC(C)(C)[C@@]1(O)/C=C/C(C)=C\C(=O)N[C@@H](CCC(N)=O)C(=O)O`, the inhibition at 100 µM in the data set on Oryza sativa [3] was more than 80%. Further, the inhibition entry in the data set on Spinacia oleracea [5] was “Active”. Further, the IC50 in the data set with Oryza sativa [4] was 8.3 µM.

On to `CC1=CC(=O)CC(C)(C)[C@@]1(O)/C=C/C(C)=C\C(=O)N[C@@H](C)C(=O)O`, for which, in [6], the Stability entry is “Stable”. Also, the Activity in [7] was found to be 310 nmol/h/mg. In the data set on Oryza sativa [3], this compound yielded an inhibition at 100 µM of more than 80%. Further, in the data set on Arabidopsis thaliana [8], the inhibition entry is “Active”. This compound returned an IC50 in the data set on Oryza sativa [4] of 7 µM.

For `CC1=CC(=O)CC(C)(C)[C@@]1(O)/C=C/C(C)=C\C(=O)NCC(=O)O`, in data set [7], the Activity was 230 nmol/h/mg. This compound displayed an inhibition at 100 µM with Oryza sativa [3] of more than 80%. This compound registered an IC50 with Oryza sativa [4] of 5.7 µM.

For `CC1=CC(=O)CC(C)(C)[C@@]1(O)/C=C/C(C)=C\C(=O)N[C@@H](CC(N)=O)C(=O)O`, the Activity in data set [2] was found to be 19 nmol/h/mg. For the same compound, in the data set on Oryza sativa [3], the inhibition at 100 µM was more than 80%. Besides, the IC50 in the data set on Oryza sativa [4] turned out to be 9.3 µM.

`C[C@H](NC(=O)Cc1c[nH]c2ccccc12)C(=O)O`: in data set [9], the Activity is 2100 nmol/h/mg.

Turning to `CC1=CC(=O)CC(C)(C)[C@@]1(O)/C=C/C(C)=C\C(=O)N[C@@H](CC(=O)O)C(=O)O`, the inhibition at 100 µM with Oryza sativa [3] is more than 80%. This compound also came in with an IC50 with Oryza sativa [4] of 6.4 µM.

Take `CC1=CC(=O)CC(C)(C)[C@@]1(O)/C=C/C(C)=C\C(=O)O` [(+)-ABSCISIC ACID]: the inhibition at 100 µM in the data set with Oryza sativa [3], in the data set with Spinacia oleracea [10] and in the data set with Lactuca sativa [11] was 100% throughout. Besides, the inhibition at 10 µM with Arabidopsis thaliana [8] stood at 100%. The IC50 with Arabidopsis thaliana [12] was determined as 0.2 µM; in the data set on Lactuca sativa [13] it was 5.7 µM; in the data set with Oryza sativa [4] it was 2.1 µM.
